For experiment [1], the species on record is Sus scrofa. Kind of experiment: Binding affinity to porcine pancreatic elastase assessed as protein labeling at 2 uM after 15 mins by fluorescent scanning method. The gist of the method:
(§1)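 100 ng purified protease per lane; cathepsin G in 50 mM HEPES pH 7.4 with 100 mM NaCl, others in 50 mM phosphate pH 7.4. Optional 30 min pre-block (chymotrypsin 100 µM Ala-Ala-Phe-phosphonate, cathepsin G 1 mM PMSF, urokinase 100 µM DFP, elastase/trypsin 1 mM dichloroisocoumarin). Probe 2 µM, 15 min at room temperature. Then 30 min room-temperature click (25 µM TAMRA-PEG-N3, 50 µM THPTA, 1 mM CuSO4, 500 µM ascorbate), SDS-PAGE, scan ex 532/em 580 nm.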

Another experiment deals with Trypsin (Homo sapiens) (UniProt P07477+P07478+P35030). Kind of experiment: Binding affinity to trypsin assessed as protein labeling at 2 uM after 15 mins by fluorescent scanning method. It is filed as protein assay. The gist of the method:
as §1

The species entered for experiment [2] is Rattus norvegicus. The experiment in a line: Binding affinity to 26 kDa Chymotrypsin in rat liver proteome assessed as protein labeling at 1 uM after 30 mins pre-treated with 100 uM TPCK for 30 mins before compound addition by fluorescent scanning method. Put shortly: (§2)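 Rat liver homogenate (70 µm strainer, 0.5% NP-40 substitute in PBS, 1 h on ice, 15,000 rpm spin), diluted to 1 mg/mL protein in 50 mM phosphate, pH 7.4; pretreated 30 min on ice with DMSO, TPCK (100 µM) or PMSF (1 mM), then IC probe. Cu(I) click with TAMRA-PEG-N3/THPTA/CuSO4/ascorbate, SDS-PAGE, fluorescence scan (ex 532/em 580 nm).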

Experiment [3] is filed under the species Bos taurus. The experiment in a line: Binding affinity to bovine chymotrypsin assessed as protein labeling at 2 uM measured after 15 mins pretreated with 100 uM Ala-Ala-Phe-diphenyl phosphonate for 30 mins before compound addition by fluorescent scanning method. Put shortly:
as §1

The species entered for experiment [4] is Rattus norvegicus. The experiment in a line: Binding affinity to 26 kDa Chymotrypsin in rat liver proteome assessed as protein labeling at 1 uM after 30 mins by fluorescent scanning method. Put shortly: as §2
The target in experiment [5] is Urokinase-type plasminogen activator (Homo sapiens) (UniProt P00749). The experiment in a line: Binding affinity to urokinase-type plasminogen activator assessed as protein labeling at 2 uM after 15 mins pretreated with 100 uM DFP for 30 mins before compound addition by fluorescent scanning method. The gist of the method:
as §1

Experiment [6] addresses T1, Cathepsin G (Homo sapiens) (UniProt P08311).
T1 sequence (whole entry): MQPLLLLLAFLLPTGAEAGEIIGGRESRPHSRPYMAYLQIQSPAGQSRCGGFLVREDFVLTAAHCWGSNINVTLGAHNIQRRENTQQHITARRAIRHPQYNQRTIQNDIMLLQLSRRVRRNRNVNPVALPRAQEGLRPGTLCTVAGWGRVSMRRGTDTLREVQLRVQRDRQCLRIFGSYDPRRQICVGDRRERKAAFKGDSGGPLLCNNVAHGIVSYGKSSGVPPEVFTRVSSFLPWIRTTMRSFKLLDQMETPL
The experiment in a line: Binding affinity to human cathepsin G assessed as protein labeling at 2 uM after 15 mins by fluorescent scanning method. The gist of the method:
as §1

Experiment [7] has as its target Urokinase-type plasminogen activator (Homo sapiens) (UniProt P00749). Kind of experiment: Binding affinity to urokinase-type plasminogen activator assessed as protein labeling at 2 uM after 15 mins by fluorescent scanning method. Put shortly: as §1
The species entered for experiment [8] is Bos taurus. The experiment in a line: Binding affinity to bovine chymotrypsin assessed as protein labeling at 2 uM measured after 15 mins by fluorescent scanning method. Put shortly:
as §1

The species named for experiment [9] is Sus scrofa. The experiment in a line: Binding affinity to porcine pancreatic elastase assessed as protein labeling at 2 uM after 15 mins pretreated with 1 mM 3,4-dichloroisocoumarin for 30 mins before compound addition by fluorescent scanning method. The gist of the method: as §1
For another experiment, the system named is lymphoma. The experiment in a line: Binding affinity to porcine pancreatic elastase assessed as protein labeling at 2 uM after 15 mins in presence of mouse EL4 lymphoma cell lysate for protease spiking by fluorescent scanning method relative to total protein content. It is filed as cell-free. The note with it: Sus scrofa. Put shortly: (§3)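 Protease spiked into EL4 mouse lymphoma lysate (RIPA, 30 min on ice, cleared by centrifugation; 1 mg/mL protein in 50 mM phosphate pH 7.4), optionally pre-blocked (urokinase 100 µM DFP). Labeled with 2 µM probe 15 min on ice. Click on ice 30 min with TAMRA-PEG-N3, THPTA, CuSO4, ascorbate; 12% or 15% SDS-PAGE, fluorescence scan ex 532/em 580 nm.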

The target of experiment [10] is Urokinase-type plasminogen activator (Homo sapiens) (UniProt P00749). The experiment in a line: Binding affinity to urokinase-type plasminogen activator assessed as protein labeling at 2 uM after 15 mins in presence of mouse EL4 lymphoma cell lysate for protease spiking by fluorescent scanning method relative to total protein content. The class given is cell-free. Put shortly: as §3

Experiment [11] has the same target. The experiment in a line: Binding affinity to urokinase-type plasminogen activator assessed as protein labeling at 2 uM after 15 mins pretreated with 100 uM DFP for 30 mins before compound addition in presence of mouse EL4 lymphoma cell lysate for protease spiking by fluorescent scanning method relative to total protein content. The class given is cell-free. Put shortly:
as §3

The species entered for experiment [12] is Rattus norvegicus. The experiment in a line: Binding affinity to 25 kDa Chymotrypsin in rat liver proteome assessed as protein labeling at 1 uM after 30 mins by fluorescent scanning method. The gist of the method: as §2
The species named for experiment [13] is Rattus norvegicus. The experiment in a line: Binding affinity to 25 kDa Chymotrypsin in rat liver proteome assessed as protein labeling at 1 uM after 30 mins pre-treated with 100 uM TPCK for 30 mins before compound addition by fluorescent scanning method. The gist of the method: as §2
The species entered for experiment [14] is Rattus norvegicus. Kind of experiment: Binding affinity to 50 kDa Serine protease band in rat liver proteome assessed as protein labeling at 1 uM after 30 mins by fluorescent scanning method. The note with it: 0.5 uM, in the assay text read “at 0.5 uM” for “at 1 uM”. Put shortly:
as §2

The species entered for experiment [15] is Rattus norvegicus. Kind of experiment: Binding affinity to 50 kDa Serine protease band in rat liver proteome assessed as protein labeling at 1 uM after 30 mins pre-treated with 100 uM TPCK for 30 mins before compound addition by fluorescent scanning method. The note with it: 0.5 uM, in the assay text read “at 0.5 uM” for “at 1 uM”. The gist of the method: as §2

The target of experiment [16] is T1, Cathepsin G (Homo sapiens). Kind of experiment: Binding affinity to human cathepsin G assessed as protein labeling at 2 uM after 15 mins in presence of mouse EL4 lymphoma cell lysate for protease spiking by fluorescent scanning method relative to total protein content. The class given is cell-free. Put shortly: as §3
The species named for experiment [17] is Rattus norvegicus. The experiment in a line: Binding affinity to 50 kDa Serine protease band in rat liver proteome assessed as protein labeling at 1 uM after 30 mins pre-treated with serin eprotease inhibitor PMSF for 30 mins before compound addition by fluorescent scanning method. The note with it: 0.5 uM, in the assay text read “at 0.5 uM” for “at 1 uM”. The gist of the method: as §2

Active and inactive are the calls of the source. The rule behind the calls is not given here.

Regarding `C#CCCOc1oc(=O)c2ccccc2c1Cl`, the result (in the experiment listed under Sus scrofa [1]; at Trypsin (Homo sapiens); in the experiment filed under Rattus norvegicus [4]; in experiment [6]; in experiment [7]; in the experiment filed under Bos taurus [8]) was Active. Also, the outcome (in the experiment filed under Rattus norvegicus [2]; in the experiment listed under Bos taurus [3]; in experiment [5]) was inactive.

With `C#CCCC(=O)Nc1ccc2c(Cl)c(OCCBr)oc(=O)c2c1`, the outcome (in the experiment listed under Sus scrofa [1]; in experiment [6]; in the experiment listed under Bos taurus [8]) was Active. The outcome in the experiment filed under Sus scrofa [9] and in the experiment filed under Bos taurus [3] was inactive.

Consider `C#CCCC(=O)Nc1ccc2c(Cl)c(OCCSC(=N)N)oc(=O)c2c1`, for which the outcome (at Trypsin (Homo sapiens); in experiment [7]; in the experiment filed under Bos taurus [8]) was Active. In addition, the result in the experiment filed under Bos taurus [3] was inactive.

Regarding `C#CCCOc1oc(=O)c2cc([N+](=O)[O-])ccc2c1Cl`, the result (in the experiment filed under Sus scrofa [1]; on Trypsin (Homo sapiens); in the experiment filed under Sus scrofa [9]; in [7]; in the experiment listed under Bos taurus [8]) was Active. In addition, the outcome (in the experiment filed under Bos taurus [3]; in experiment [5]) was inactive.

Consider `C#CCCOc1oc(=O)c2cc(NC(=O)CN)ccc2c1Cl`, for which the result (on Trypsin (Homo sapiens); in experiment [7]; in the experiment listed under Bos taurus [8]) was Active. Moreover, the outcome in the experiment filed under Bos taurus [3] was inactive.

As to `C#CCCC(=O)Nc1ccc2c(Cl)c(OC)oc(=O)c2c1`, the result (in the experiment filed under Sus scrofa [1]; in experiment [6]; in the experiment listed under Bos taurus [8]) was Active. For the same compound, the outcome in the experiment filed under Sus scrofa [9] and in the experiment listed under Bos taurus [3] was inactive. Besides, in the experiment with lymphoma, the Activity worked out at 0.007%.

With `C#CCCC(=O)Nc1ccc2c(Cl)c(OCCc3ccccc3)oc(=O)c2c1`, in the experiment listed under Bos taurus [3], the result was inactive. The outcome in the experiment listed under Bos taurus [8] was Active.

Turning to `C#CCCOc1oc(=O)c2cc(NC(=O)CNC(=N)N)ccc2c1Cl`, the outcome (in the experiment filed under Sus scrofa [1]; on Trypsin (Homo sapiens); in experiment [11]; in experiment [7]; in the experiment listed under Bos taurus [8]) was Active. The Activity in experiment [10] turned out to be 0.03%. The outcome in the experiment filed under Sus scrofa [9] and in the experiment filed under Bos taurus [3] was inactive.

As to `C#CCCOc1oc(=O)c2cc(NC(=O)c3ccccc3)ccc2c1Cl`, the result in the experiment listed under Bos taurus [3] and in the experiment filed under Rattus norvegicus [13] was inactive. Further, the result (in experiment [6]; in the experiment filed under Rattus norvegicus [12]; in the experiment filed under Bos taurus [8]) was Active.

As for `C#CCCOc1oc(=O)c2cc(N)ccc2c1Cl`, the result (in the experiment listed under Sus scrofa [1]; on Trypsin (Homo sapiens); in the experiment filed under Sus scrofa [9]; in the experiment filed under Rattus norvegicus [14]; in the experiment listed under Rattus norvegicus [15]; in experiment [6]) was Active. Moreover, the outcome (in [7]; in the experiment filed under Bos taurus [8]) was Active. Also, the outcome (in the experiment listed under Bos taurus [3]; in [5]; in the experiment filed under Rattus norvegicus [17]) was inactive. Moreover, the Activity in experiment [16] came out at 0.03%.

The values are drawn from ChEMBL document CHEMBL2062384, “Alkyne derivatives of isocoumarins as clickable activity-based probes for serine proteases” (Bioorg Med Chem, 2012).
